An excerpt weighted towards active compounds, which were near 2.6% of everything screened.
SENP7 block = inhibitors of human SENP7 protease; recombinant SENP7, Z-RLRGG-aminoluciferin luminescence, 40 min; inhibition, % at 5 µM; 330,000 compounds, 1.5% hits; AID 434973;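 active means inhibition above about 50% at the single test dose, limit read from the data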
SENP8 block-1 = blocks the human protease SENP8. Q96LD8. purified SENP8, Z-RLRGG-aminoluciferin cleavage, luminescence. inhibition, % at 10 µM. 330,000 compounds, 1.2% hits. AID 2540; in the data active means inhibition above about 50%
SENP1 inh = blocks the human SENP1 SUMO protease catalytic domain; inhibition, % at 10 µM; recombinant SENP1 catalytic domain, CyPet-SUMO1-YPet FRET cleavage; 360,000 compounds, 0.21% hits; Q9P0U3;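 active means inhibition at least 30% at 10 µM, raw YFP signal under a set limit, fluorescence ratio 0.5 to 1.5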
Target sequence (Q9P0U3 419-644 limits assumed): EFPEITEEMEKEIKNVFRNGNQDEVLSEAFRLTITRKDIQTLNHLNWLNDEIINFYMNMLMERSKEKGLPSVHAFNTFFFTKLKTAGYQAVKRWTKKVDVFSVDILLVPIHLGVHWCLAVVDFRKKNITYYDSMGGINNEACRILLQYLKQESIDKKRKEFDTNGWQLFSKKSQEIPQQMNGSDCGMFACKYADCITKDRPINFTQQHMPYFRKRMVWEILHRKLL
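Test system: human SENP1 catalytic domain; medium: Tris pH 8 buffer plus EDTA, NaCl, BME, BSA, NP40, catalase; incubation: 50 min reaction at room temperature; technique: FRET, CFP and YFP emission; controls: no-enzyme low control and enzyme-plus-DMSO high control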
SENP8 block-2 = blocks human SENP8 cleavage of Nedd8 substrate; inhibition, % at 20 µM; 360,000 compounds, 0.64% hits; Q96LD8; AID 602440; recombinant SENP8, Nedd8 substrate fluorescence; in the data active means inhibition mostly above about 40%, no sharp cut-off; inactive means mostly below about 27%
Platelet DG rel = platelet dense granule release activity; human platelet-rich plasma, SFLLRN dense granule ATP release, luminescence; inhibition, %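 (compounds screened at 7.5 µM in platelet-rich plasma)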; AID 1663; 300,000 compounds, 0.22% hits;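 active means mean replicate score, as percent of positive control, at or above 50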
SENP6 inh = blocks the human protease SENP6; Q9GZR1; Recombinant SENP6 catalytic domain, aminoluciferin luminescence; inhibition, % at 10 µM; 330,000 compounds, 1.8% hits;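 active means inhibition above about 50% at the single tested dose, limit read from the data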
SENP8 conf = human SENP8 inhibition, confirmed; shares compounds with SENP7 block; inhibition, % at 12.5 µM; Recombinant SENP8, Z-RLRGG-aminoluciferin luminescence, 60 min; 6,200 compounds, 40% hits;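 active means mean inhibition across replicates above about 50%, limit read from the data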
SENP6 conf = human SENP6 inhibition, confirmed | shares compounds with SENP7 block | recombinant SENP6, Z-RLRGG-aminoluciferin luminescence | inhibition, % at 12.5 µM | 6,200 compounds, 58% hits | AID 488915
SENP7 conf = confirmation of human SENP7 protease inhibitors; AID 488917; recombinant SENP7, Z-RLRGG-aminoluciferin luminescence, 40 min; inhibition, % at 12.5 µM; shares compounds with SENP7 block; 6,200 compounds, 69% hits
Casp3 SENP sel = selectivity test for SENP inhibitors: human caspase-3 inhibition; shares compounds with SENP7 block; purified caspase-3, Z-DEVD-aminoluciferin luminescence, 60 min; inhibition, % at 12.5 µM; 6,200 compounds, 60% hits;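 active means mean inhibition above about 50%, limit read from the data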
Target sequence (P42574 28-227 limits assumed): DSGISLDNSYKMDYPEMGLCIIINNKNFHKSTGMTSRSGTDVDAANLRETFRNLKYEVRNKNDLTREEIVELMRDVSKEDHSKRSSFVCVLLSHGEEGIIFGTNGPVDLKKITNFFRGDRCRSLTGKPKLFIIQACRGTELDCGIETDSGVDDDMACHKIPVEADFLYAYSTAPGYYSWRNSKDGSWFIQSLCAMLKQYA
Luc interf = luminescence interference (SENP counter-screen) | shares compounds with SENP7 block | Pre-incubated SENP8/Z-RLRGG-aminoluciferin, luciferase luminescence interference | inhibition, % at 12.5 µM | 6,200 compounds, 39% hits | AID 488919;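 active means mean inhibition above about 50% when retested at one dose, limit read from the data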
Of the large screens only hits and unclear results are named; the others gave an inactive call (follow-up assays come after a bar, where shown).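 How the source made its calls, unless noted: active means mean inhibition above about 50% in the one-dose retest (limit read from the data); inactive means the rest.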

COc1ccc(CC(=O)OC(C)C(=O)Nc2ccc(Cl)cn2)cc1 (stereo not given)	none (no result: Platelet DG rel)
CCC1(c2ccc(F)cc2)NC(=O)N(CC(=O)Nc2ccc(-c3nc4ccc(C)cc4s3)cc2)C1=O (stereo not given)	SENP6 inh 58 | SENP8 conf inactive | SENP6 conf inactive | SENP7 conf inactive | Casp3 SENP sel inactive | Luc interf inactive
Cc1cc2ccccc2nc1-c1ccccc1F	none (no result: SENP7 block, SENP8 block-1, Platelet DG rel, SENP6 inh)
CCCSc1nc(-c2ccccc2)cc(C(F)(F)F)c1C#N	none
CCc1ccc(NC(=O)/C(C#N)=C/c2cc3ccc(C)cc3nc2N2CCOCC2)cc1	none
Cc1cccc(/C(N)=N/OC(=O)c2ccncc2)c1	SENP7 block 92, SENP8 block-1 75, SENP6 inh 89 | SENP8 conf 79 | SENP6 conf 84 | SENP7 conf 96 | Casp3 SENP sel 92 | Luc interf 80
Cc1cccnc1NC(=O)c1ccc2c(c1)OCO2	none
CC(=O)Oc1ccccc1-c1nc(/C=C/c2ccccc2)no1	SENP7 block 70, SENP6 inh 61 | SENP8 conf inactive | SENP6 conf inactive | SENP7 conf inactive | Casp3 SENP sel inactive | Luc interf inactive
c1ccc(-c2csc(Nc3ccccn3)n2)cc1	SENP7 block 97.6, SENP8 block-1 93.6, SENP6 inh 95.5 | SENP8 conf inactive | SENP6 conf 95.7 | SENP7 conf 101.5 | Casp3 SENP sel 81.8 | Luc interf 79.0
OC(CSc1nnnn1-c1ccccc1)Cn1c2ccccc2c2ccccc21 (stereo not given)	none (no result: SENP7 block, SENP8 block-1, Platelet DG rel, SENP6 inh)
COc1ccc(/C=N/Nc2ncccc2[N+](=O)[O-])c(OC)c1	SENP7 block 99, SENP8 block-1 97, Platelet DG rel 79, SENP6 inh 100 | SENP8 conf 99 | SENP6 conf 100 | SENP7 conf 104 | Casp3 SENP sel 99 | Luc interf inactive
CCN(CC)c1ccc(N=Cc2ccc([N+](=O)[O-])o2)cc1	none
CCOC(=O)/C(=N\Nc1ncnc2ccccc12)c1ccc(OC)cc1	SENP7 block 65.2, SENP8 block-1 74.2, SENP6 inh 77.5 | SENP8 conf inactive | SENP6 conf 70.2 | SENP7 conf 90.1 | Casp3 SENP sel inactive | Luc interf inactive
CC(Sc1nnc2ccccn12)C(=O)Nc1ccc2c(c1)OCCO2 (stereo not given)	none
CC12CCCc3c(O)cc(=O)n(c31)-c1ccccc12 (stereo not given)	none
Cc1c(C(=O)O)cccc1-c1ccc(/C=C2/NC(=O)N(c3ccccc3)C2=O)o1	SENP8 block-1 60, SENP6 inh 64 | SENP8 conf inactive | SENP6 conf 79 | SENP7 conf 92 | Casp3 SENP sel inactive | Luc interf inactive
CCC(=O)Oc1ccc(-c2cnc3ccccc3n2)cc1	SENP7 block 94, SENP8 block-1 89, SENP6 inh 94 | SENP8 conf inactive | SENP6 conf 92 | SENP7 conf 101 | Casp3 SENP sel 88 | Luc interf inactive
O=C(Nc1cccc(O)c1)c1cc(-c2ccccc2Cl)on1	SENP7 block 95.1, SENP8 block-1 93.2, SENP6 inh 96.9 | SENP8 conf inactive | SENP6 conf 94.2 | SENP7 conf 100.6 | Casp3 SENP sel 86.9 | Luc interf 93.9
Cc1ccc2nc(-c3ccccc3)cn2c1	SENP7 block 98.8, SENP8 block-1 95.2, Platelet DG rel 73.3, SENP6 inh 99.5 | SENP8 conf 99.1 | SENP6 conf 100.2 | SENP7 conf 103.0 | Casp3 SENP sel 98.8 | Luc interf 98.3
Oc1ccc(N=Nc2n[nH]c(-c3ccc(Br)cc3)n2)cc1	none (no result: SENP7 block, SENP8 block-1, SENP6 inh)
O=[N+]([O-])c1cc(Cl)c2cccnc2c1O	none
CCN1CCc2c(sc(NC(=S)NC(=O)c3ccccc3)c2C#N)C1	SENP6 inh 55.8 | SENP8 conf inactive | SENP6 conf inactive | SENP7 conf inactive | Casp3 SENP sel inactive | Luc interf inactive

High-throughput results deposited in PubChem BioAssay by several laboratories.
